Experimental data reported in ChEMBL document CHEMBL5705905, “Pharmacological targeting of kinases MST1 and MST2 augments tissue repair and regeneration” (Sci Transl Med, 2016).
Calls of active or inactive are those of the source. No cut-off for these calls is given here.

How the values were obtained:
[1] = molecular target: Calcium/calmodulin-dependent protein kinase type II subunit delta (Homo sapiens) (UniProt Q13557); assay: Inhibition of CAMK2D (unknown origin) assessed as remaining activity at 1 uM by Kinome scan method relative to control
Summary of the method: (§1)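 Active-site-dependent competition-binding profiling (KINOMEscan) at 1 μM against a 468-kinase panel; compound supplied from a 10 mM DMSO stock. Read-out is ctrl% = (test signal − positive control signal)/(negative control signal − positive control signal) × 100. DMSO is the negative control (100%) and a control compound the positive control (0%). Lower ctrl% means tighter binding.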

[2] = tested on: Hepatocyte growth factor receptor (Homo sapiens), P08581 [M1250T]; assay: Inhibition of MET M1250T mutant (unknown origin) assessed as remaining activity at 1 uM by Kinome scan method relative to control
[3] = molecular target: Serine/threonine-protein kinase 17B (Homo sapiens) (UniProt O94768); assay: Inhibition of DRAK2 (unknown origin) assessed as remaining activity at 1 uM by Kinome scan method relative to control
[4] = molecular target: Death-associated protein kinase 2 (Homo sapiens) (UniProt Q9UIK4); assay: Inhibition of DAPK2 (unknown origin) assessed as remaining activity at 1 uM by Kinome scan method relative to control; summary of the method: as §1
[5] = molecular target: Mitogen-activated protein kinase 7 (Homo sapiens) (UniProt Q13164); assay: Inhibition of ERK5 (unknown origin) assessed as remaining activity at 1 uM by Kinome scan method relative to control
[6] = molecular target: Serine/threonine-protein kinase mTOR (Homo sapiens) (UniProt P42345); assay: Inhibition of MTOR (unknown origin) assessed as remaining activity at 1 uM by Kinome scan method relative to control
[7] = molecular target: Cyclin-dependent kinase-like 2 (Homo sapiens) (UniProt Q92772); assay: Inhibition of CDKL2 (unknown origin) assessed as remaining activity at 1 uM by Kinome scan method relative to control; summary of the method: as §1
[8] = molecular target: Receptor-interacting serine/threonine-protein kinase 1 (Homo sapiens) (UniProt Q13546); assay: Inhibition of RIPK1 (unknown origin) assessed as remaining activity at 1 uM by Kinome scan method relative to control
[9] = molecular target: Serine/threonine-protein kinase Nek9 (Homo sapiens) (UniProt Q8TD19); assay: Inhibition of NEK9 (unknown origin) assessed as remaining activity at 1 uM by Kinome scan method relative to control
[10] = molecular target: Ephrin type-A receptor 3 (Homo sapiens) (UniProt P29320); assay: Inhibition of EPHA3 (unknown origin) assessed as remaining activity at 1 uM by Kinome scan method relative to control
[11] = molecular target: Fibroblast growth factor receptor 2 (Homo sapiens) (UniProt P21802); assay: Inhibition of FGFR2 (unknown origin) assessed as remaining activity at 1 uM by Kinome scan method relative to control
Mus musculus [12] = assay: Protection against APAP induced liver injury in mouse assessed as decrease in ALT level at 1 mg/kg, ip administered at 1.5 hrs; format: functional, organism-based; settings: Serum
[13] = molecular target: Mitogen-activated protein kinase kinase kinase kinase 4 (Homo sapiens) (UniProt O95819); assay: Inhibition of MAP4K4 (unknown origin) assessed as remaining activity at 1 uM by Kinome scan method relative to control
[14] = molecular target: Proto-oncogene tyrosine-protein kinase ROS (Homo sapiens) (UniProt P08922); assay: Inhibition of ROS1 (unknown origin) assessed as remaining activity at 1 uM by Kinome scan method relative to control
[15] = tested on: Phosphatidylinositol 4,5-bisphosphate 3-kinase catalytic subunit alpha isoform (Homo sapiens), P42336 [Q546K]; assay: Inhibition of PIK3CA Q546K mutant (unknown origin) assessed as remaining activity at 1 uM by Kinome scan method relative to control
[16] = molecular target: Serine/threonine-protein kinase MRCK alpha (Homo sapiens) (UniProt Q5VT25); assay: Inhibition of MRCKA (unknown origin) assessed as remaining activity at 1 uM by Kinome scan method relative to control
Mus musculus [17] = assay: Anti-colitis activity against DSS-induced mouse assessed as high BrdU incorporation at 1 mg/kg, ip administrated daily for 8 days by IHC staining; format: functional, organism-based; settings: Colon, time 8.0 day
Summary of the method: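 Wild-type mice received oral DSS for 7 days with vehicle or 1 mg/kg daily. Colon sections were stained by IHC for YAP, BrdU and Ki67, and positive cells were quantified per animal. Means ± SD, n = 10, Student's t test.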

[18] = molecular target: Serine/threonine-protein kinase DCLK1 (Homo sapiens) (UniProt O15075); assay: Inhibition of DCAMKL1 (unknown origin) assessed as remaining activity at 1 uM by Kinome scan method relative to control
Summary of the method: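 Active-site-dependent competition-binding assay (KINOMEscan) across a 468-kinase panel, with the inhibitor tested at 1 μM from a 10 mM DMSO stock. Read-out is ctrl% = (test signal − positive control)/(negative control − positive control) × 100. DMSO is the negative control (100%) and a control compound the positive control (0%). Lower ctrl% means tighter binding.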

[19] = molecular target: Dual specificity testis-specific protein kinase 1 (Homo sapiens) (UniProt Q15569); assay: Inhibition of TESK1 (unknown origin) assessed as remaining activity at 1 uM by Kinome scan method relative to control
[20] = molecular target: Mitogen-activated protein kinase 14 (Homo sapiens) (UniProt Q16539); assay: Inhibition of P38alpha (unknown origin) assessed as remaining activity at 1 uM by Kinome scan method relative to control
[21] = tested on: Tyrosine-protein kinase ABL1 (Homo sapiens), P00519 [H396P]; assay: Inhibition of phosphorylated ABL1 H396P mutant (unknown origin) assessed as remaining activity at 1 uM by Kinome scan method relative to control
[22] = tested on: Leucine-rich repeat serine/threonine-protein kinase 2 (Homo sapiens), Q5S007 [G2019S]; assay: Inhibition of LRRK2 G2019S mutant (unknown origin) assessed as remaining activity at 1 uM by Kinome scan method relative to control
[23] = molecular target: Epithelial discoidin domain-containing receptor 1 (Homo sapiens) (UniProt Q08345); assay: Inhibition of DDR1 (unknown origin) assessed as remaining activity at 1 uM by Kinome scan method relative to control
[24] = molecular target: Casein kinase I isoform delta (Homo sapiens) (UniProt P48730); assay: Inhibition of CSNK1D (unknown origin) assessed as remaining activity at 1 uM by Kinome scan method relative to control; summary of the method: as §1
[25] = molecular target: Dual specificity mitogen-activated protein kinase kinase 2 (Homo sapiens) (UniProt P36507); assay: Inhibition of MEK2 (unknown origin) assessed as remaining activity at 1 uM by Kinome scan method relative to control
[26] = molecular target: Serine/threonine-protein kinase RIO2 (Homo sapiens) (UniProt Q9BVS4); assay: Inhibition of RIOK2 (unknown origin) assessed as remaining activity at 1 uM by Kinome scan method relative to control
[27] = molecular target: Ephrin type-B receptor 1 (Homo sapiens) (UniProt P54762); assay: Inhibition of EPHB1 (unknown origin) assessed as remaining activity at 1 uM by Kinome scan method relative to control
[28] = molecular target: Receptor-interacting serine/threonine-protein kinase 4 (Homo sapiens, UniProt P57078); assay: Binding affinity to RIPK4 (unknown origin) assessed as dissociation constant
Chain of Receptor-interacting serine/threonine-protein kinase 4 (P57078 whole entry): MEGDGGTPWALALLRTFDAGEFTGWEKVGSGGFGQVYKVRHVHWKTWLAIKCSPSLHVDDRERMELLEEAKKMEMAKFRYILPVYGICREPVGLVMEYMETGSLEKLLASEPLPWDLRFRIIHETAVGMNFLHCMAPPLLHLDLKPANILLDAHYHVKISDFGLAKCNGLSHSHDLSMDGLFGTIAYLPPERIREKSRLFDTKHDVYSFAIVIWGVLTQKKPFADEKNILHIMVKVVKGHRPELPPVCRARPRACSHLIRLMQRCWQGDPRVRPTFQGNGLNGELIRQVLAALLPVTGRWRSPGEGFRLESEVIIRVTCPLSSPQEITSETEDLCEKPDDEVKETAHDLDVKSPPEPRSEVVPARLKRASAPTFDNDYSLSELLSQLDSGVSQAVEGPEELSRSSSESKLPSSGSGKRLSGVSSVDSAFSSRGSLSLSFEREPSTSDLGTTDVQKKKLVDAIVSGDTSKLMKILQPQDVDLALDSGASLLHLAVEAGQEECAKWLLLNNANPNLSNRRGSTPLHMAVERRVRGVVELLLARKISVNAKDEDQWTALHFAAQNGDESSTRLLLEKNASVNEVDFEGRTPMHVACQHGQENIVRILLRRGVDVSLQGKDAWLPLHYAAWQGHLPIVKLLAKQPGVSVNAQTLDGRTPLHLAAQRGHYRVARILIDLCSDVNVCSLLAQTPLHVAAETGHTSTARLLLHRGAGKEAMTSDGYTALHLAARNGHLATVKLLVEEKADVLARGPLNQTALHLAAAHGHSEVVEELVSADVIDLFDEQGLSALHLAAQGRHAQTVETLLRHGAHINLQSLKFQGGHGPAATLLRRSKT

Chain of Serine/threonine-protein kinase 17B (Homo sapiens) (O94768 whole entry): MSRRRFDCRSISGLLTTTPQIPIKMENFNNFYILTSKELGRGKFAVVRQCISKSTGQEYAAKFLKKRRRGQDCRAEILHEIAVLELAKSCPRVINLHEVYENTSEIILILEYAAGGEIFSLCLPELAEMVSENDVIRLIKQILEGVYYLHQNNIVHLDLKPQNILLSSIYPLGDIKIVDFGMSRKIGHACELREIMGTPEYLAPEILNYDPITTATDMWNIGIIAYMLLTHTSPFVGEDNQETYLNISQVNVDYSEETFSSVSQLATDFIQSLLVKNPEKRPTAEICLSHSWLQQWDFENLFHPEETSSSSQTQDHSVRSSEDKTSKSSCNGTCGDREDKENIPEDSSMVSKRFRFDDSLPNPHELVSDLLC
Chain of Serine/threonine-protein kinase Nek9 (Homo sapiens) (Q8TD19 whole entry): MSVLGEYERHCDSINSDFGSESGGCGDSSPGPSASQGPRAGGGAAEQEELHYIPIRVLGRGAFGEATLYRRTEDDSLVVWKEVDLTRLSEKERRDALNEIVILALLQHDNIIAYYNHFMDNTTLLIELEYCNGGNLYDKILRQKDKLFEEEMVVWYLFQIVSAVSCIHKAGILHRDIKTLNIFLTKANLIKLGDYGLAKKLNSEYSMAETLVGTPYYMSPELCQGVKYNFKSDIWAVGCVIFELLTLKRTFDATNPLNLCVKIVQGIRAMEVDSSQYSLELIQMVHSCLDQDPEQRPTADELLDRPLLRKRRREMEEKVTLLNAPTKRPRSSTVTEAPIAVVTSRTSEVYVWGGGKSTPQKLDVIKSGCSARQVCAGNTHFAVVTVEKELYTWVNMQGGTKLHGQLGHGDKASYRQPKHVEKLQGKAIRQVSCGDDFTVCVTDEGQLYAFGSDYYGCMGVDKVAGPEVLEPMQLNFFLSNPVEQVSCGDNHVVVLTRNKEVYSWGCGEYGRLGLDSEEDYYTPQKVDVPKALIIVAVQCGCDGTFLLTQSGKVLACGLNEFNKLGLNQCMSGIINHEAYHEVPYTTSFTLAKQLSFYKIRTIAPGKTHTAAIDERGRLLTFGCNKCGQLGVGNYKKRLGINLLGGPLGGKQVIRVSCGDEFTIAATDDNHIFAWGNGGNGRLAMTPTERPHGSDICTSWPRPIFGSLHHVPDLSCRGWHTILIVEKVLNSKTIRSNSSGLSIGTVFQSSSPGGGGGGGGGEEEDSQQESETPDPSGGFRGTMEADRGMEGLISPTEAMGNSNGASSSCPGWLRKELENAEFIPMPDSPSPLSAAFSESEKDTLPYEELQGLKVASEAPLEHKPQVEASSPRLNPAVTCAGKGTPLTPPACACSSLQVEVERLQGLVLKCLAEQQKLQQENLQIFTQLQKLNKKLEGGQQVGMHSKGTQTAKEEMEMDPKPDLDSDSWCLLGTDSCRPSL
Chain of Mitogen-activated protein kinase kinase kinase kinase 4 (Homo sapiens) (O95819 2-1239 limits assumed): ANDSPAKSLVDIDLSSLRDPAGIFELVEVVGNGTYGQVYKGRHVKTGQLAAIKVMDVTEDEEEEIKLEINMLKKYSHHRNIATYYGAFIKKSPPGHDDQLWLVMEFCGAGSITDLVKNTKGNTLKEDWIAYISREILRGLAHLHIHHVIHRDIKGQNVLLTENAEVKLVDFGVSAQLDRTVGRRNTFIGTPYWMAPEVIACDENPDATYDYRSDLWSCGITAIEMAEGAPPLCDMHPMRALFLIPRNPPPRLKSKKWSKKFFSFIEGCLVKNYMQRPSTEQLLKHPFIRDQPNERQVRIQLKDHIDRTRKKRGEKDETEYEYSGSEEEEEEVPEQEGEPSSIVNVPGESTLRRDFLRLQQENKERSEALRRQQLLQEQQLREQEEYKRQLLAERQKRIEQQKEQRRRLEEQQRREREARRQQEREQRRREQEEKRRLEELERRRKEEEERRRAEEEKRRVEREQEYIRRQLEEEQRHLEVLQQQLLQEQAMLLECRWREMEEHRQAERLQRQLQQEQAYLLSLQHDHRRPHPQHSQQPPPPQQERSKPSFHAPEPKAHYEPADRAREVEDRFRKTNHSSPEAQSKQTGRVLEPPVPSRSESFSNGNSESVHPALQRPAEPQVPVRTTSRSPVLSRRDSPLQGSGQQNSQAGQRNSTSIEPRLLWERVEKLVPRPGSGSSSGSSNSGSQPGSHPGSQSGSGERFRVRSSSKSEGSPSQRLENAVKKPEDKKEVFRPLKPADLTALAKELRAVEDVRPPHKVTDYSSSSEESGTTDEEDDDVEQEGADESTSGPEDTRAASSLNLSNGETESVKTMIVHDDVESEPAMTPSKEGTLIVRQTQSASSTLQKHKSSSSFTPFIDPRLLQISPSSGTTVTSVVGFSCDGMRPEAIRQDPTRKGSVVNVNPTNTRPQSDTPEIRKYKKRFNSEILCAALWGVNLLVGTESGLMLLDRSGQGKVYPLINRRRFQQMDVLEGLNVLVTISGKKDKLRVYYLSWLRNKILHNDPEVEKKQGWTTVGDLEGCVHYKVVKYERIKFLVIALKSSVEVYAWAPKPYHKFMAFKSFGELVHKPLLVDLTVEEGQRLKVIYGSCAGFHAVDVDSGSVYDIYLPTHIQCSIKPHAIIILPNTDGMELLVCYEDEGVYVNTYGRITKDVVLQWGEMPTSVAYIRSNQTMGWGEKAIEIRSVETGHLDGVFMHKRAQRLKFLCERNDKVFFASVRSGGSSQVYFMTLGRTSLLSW
Chain of Cyclin-dependent kinase-like 2 (Homo sapiens) (Q92772 whole entry): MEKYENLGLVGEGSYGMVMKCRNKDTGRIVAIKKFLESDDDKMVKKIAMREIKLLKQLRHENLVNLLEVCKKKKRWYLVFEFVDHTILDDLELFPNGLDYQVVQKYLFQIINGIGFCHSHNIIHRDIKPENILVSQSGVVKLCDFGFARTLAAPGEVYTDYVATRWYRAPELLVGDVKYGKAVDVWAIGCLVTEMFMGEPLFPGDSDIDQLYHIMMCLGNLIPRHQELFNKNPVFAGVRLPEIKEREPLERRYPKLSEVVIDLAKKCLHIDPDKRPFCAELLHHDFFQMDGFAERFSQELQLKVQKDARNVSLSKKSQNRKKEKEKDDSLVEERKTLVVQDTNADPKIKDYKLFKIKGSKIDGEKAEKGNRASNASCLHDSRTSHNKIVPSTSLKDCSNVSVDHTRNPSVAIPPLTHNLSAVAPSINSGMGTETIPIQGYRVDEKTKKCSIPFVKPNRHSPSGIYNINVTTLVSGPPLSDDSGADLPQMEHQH
Chain of Epithelial discoidin domain-containing receptor 1 (Homo sapiens) (Q08345 whole entry, the tested form may be a part, canonical isoform): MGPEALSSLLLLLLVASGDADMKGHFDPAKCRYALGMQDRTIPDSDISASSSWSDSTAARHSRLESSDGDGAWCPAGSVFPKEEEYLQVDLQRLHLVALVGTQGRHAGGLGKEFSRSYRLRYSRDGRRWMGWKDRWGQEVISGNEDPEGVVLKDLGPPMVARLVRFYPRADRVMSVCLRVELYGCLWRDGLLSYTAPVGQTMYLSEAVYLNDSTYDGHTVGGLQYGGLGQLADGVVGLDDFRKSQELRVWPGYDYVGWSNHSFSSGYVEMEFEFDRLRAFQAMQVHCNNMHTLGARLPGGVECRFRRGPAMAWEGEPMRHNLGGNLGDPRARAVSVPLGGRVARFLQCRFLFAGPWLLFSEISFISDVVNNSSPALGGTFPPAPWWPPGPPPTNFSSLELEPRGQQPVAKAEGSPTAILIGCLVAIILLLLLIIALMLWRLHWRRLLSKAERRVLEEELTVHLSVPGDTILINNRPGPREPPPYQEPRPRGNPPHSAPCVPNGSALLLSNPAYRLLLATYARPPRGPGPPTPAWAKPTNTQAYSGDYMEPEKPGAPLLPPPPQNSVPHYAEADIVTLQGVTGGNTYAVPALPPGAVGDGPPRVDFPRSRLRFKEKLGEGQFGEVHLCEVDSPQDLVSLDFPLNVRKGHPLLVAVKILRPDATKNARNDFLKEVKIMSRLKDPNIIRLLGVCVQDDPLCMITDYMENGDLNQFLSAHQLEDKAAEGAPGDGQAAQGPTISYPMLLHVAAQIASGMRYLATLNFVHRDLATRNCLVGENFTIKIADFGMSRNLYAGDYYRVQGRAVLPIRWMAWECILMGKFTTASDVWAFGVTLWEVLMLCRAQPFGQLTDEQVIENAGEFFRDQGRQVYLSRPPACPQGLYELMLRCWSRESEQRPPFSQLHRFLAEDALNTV

CN1C(=O)c2sccc2N(C)c2nc(Nc3ccc(S(N)(=O)=O)cc3)ncc21
Activity [1]: 100% | Activity [2]: 81% | Activity [3]: 90% | Activity [4]: 100% | Activity [5]: 60% | Activity [6]: 84% | Activity [7]: 97% | Activity [8]: 100% | Activity [9]: 94% | Activity [10]: 91% | Activity [11]: 100% | Activity (Mus musculus [12]): Active | Activity [13]: 100% | Activity [14]: 100% | Activity [15]: 50% | Activity [16]: 76% | Activity (Mus musculus [17]): Active | Activity [18]: 8.3% | Activity [19]: 80% | Activity [20]: 88% | Activity [21]: 14% | Activity [22]: 28% | Activity [23]: 63% | Activity [24]: 90% | Activity [25]: 99% | Activity [26]: 95% | Activity [27]: 100% | Kd [28]: 140 nM
